Data taken from ChEMBL document CHEMBL4477174, “Valencene from the Rhizomes of Cyperus rotundus Inhibits Skin Photoaging-Related Ion Channels and UV-Induced Melanogenesis in B16F10 Melanoma Cells” (J Nat Prod, 2016).

Key:
[1] = biological target: Calcium release-activated calcium channel protein 1 (Homo sapiens) (UniProt Q96D31); assay: Antagonist activity at human ORAI1 expressed in HEK293T cells assessed as […]-induced inwardly rectifying current at 90 uM and -120 mV by whole cell patch-clamp method relative to control; assay type: cell-based; parameters: scale not given: the % may be the effect or the level left
[2] = biological target: Transient receptor potential cation channel subfamily V member 1 (Homo sapiens) (UniProt Q8NER1); assay: Antagonist activity at human TRPV1 expressed in HEK293T cells assessed as capsaicin-induced inward transient currents at 90 uM and -60 mV by whole cell patch-clamp method relative to control; assay type: cell-based; parameters: scale not given: the % may be the effect or the level left
Procedure, shortened: (§1)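 Whole-cell patch clamp, with TRPV1 current evoked by 1 μM capsaicin. Current was compared before and after 90 μM test agent using mean I−V curves, read at −60 mV. Remaining current was normalized to the steady-state peak current before treatment (100%), reported as mean ± SEM, n = 3–6.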

B16-F10 [3] = assay: Cytotoxicity in mouse B16F10 cells at <3 ug/ml measured after 48 hrs by MTT assay; assay type: cell-based; conditions: b16-f10, 48 h
[4] = biological target: Calcium release-activated calcium channel protein 1 (Homo sapiens) (UniProt Q96D31); assay: Antagonist activity at human ORAI1 expressed in HEK293T cells assessed as inhibition of […]-induced inwardly rectifying current at -120 mV by whole cell patch-clamp method; assay type: cell-based
Homo sapiens [5] = organism: Homo sapiens; assay: Inhibition of SOCE signalling in human Jurkat-T cells assessed as reduction in alpha-CD3 induced cytoplasmic calcium concentration at 10 uM measured at every 2 sec interval by Fura-2 dye based fluorimetric analysis; assay type: cell-based; parameters: scale not given: the % may be the effect or the level left
B16-F10 [6] = assay: Inhibition of UV-induced melanogenesis in mouse B16F10 cells assessed as reduction in melanin level pretreated at 15 ug/ml prior to UVB exposure measured after 48 hrs by spectrophotometric method; assay type: functional; parameters: scale not given: the % may be the effect or the level left
Procedure, shortened: (§2)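 B16F10 murine melanoma cells were pretreated with test agent (7.5 or 15 μg/mL; reference ORAI1 inhibitor 3 μg/mL) before UVB exposure. Melanin content was measured 48 h later.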

Homo sapiens [7] = organism: Homo sapiens; assay: Inhibition of SOCE signalling in human Jurkat-T cells assessed as reduction in alpha-CD3 induced cytoplasmic calcium concentration at 30 uM measured at every 2 sec interval by Fura-2 dye based fluorimetric analysis; assay type: cell-based; parameters: scale not given: the % may be the effect or the level left
[8] = biological target: Transient receptor potential cation channel subfamily V member 1 (Homo sapiens) (UniProt Q8NER1); assay: Antagonist activity at human TRPV1 expressed in HEK293T cells assessed as inhibition of capsaicin-induced inward transient currents at 90 uM and -60 mV by whole cell patch-clamp method relative to control; assay type: cell-based; procedure, shortened: as §1
B16-F10 [9] = assay: Inhibition of UV-induced melanogenesis in mouse B16F10 cells assessed as reduction in melanin level pretreated with compound prior to UVB exposure measured after 48 hrs by spectrophotometric method; assay type: functional, cell-based; procedure, shortened: as §2
[10] = biological target: Calcium release-activated calcium channel protein 1 (Homo sapiens) (UniProt Q96D31); assay: Antagonist activity at human ORAI1 expressed in HEK293T cells assessed as inhibition of […]-induced inwardly rectifying current at 10 uM and -120 mV by whole cell patch-clamp method; assay type: cell-based
Homo sapiens [11] = organism: Homo sapiens; assay: Inhibition of SOCE signalling in human Jurkat-T cells assessed as reduction in alpha-CD3 induced cytoplasmic calcium concentration at 50 uM measured at every 2 sec interval by Fura-2 dye based fluorimetric analysis; assay type: cell-based; parameters: scale not given: the % may be the effect or the level left
[12] = biological target: Calcium release-activated calcium channel protein 1 (Homo sapiens) (UniProt Q96D31); assay: Antagonist activity at human ORAI1 expressed in HEK293T cells assessed as inhibition of […] induced inwardly rectifying current at 30 uM and -120 mV by whole cell patch-clamp method; assay type: cell-based
[13] = biological target: Calcium release-activated calcium channel protein 1 (Homo sapiens) (UniProt Q96D31); assay: Antagonist activity at human ORAI1 expressed in HEK293T cells assessed as inhibition of […]-induced inwardly rectifying current at 90 uM and -120 mV by whole cell patch-clamp method relative to control; assay type: cell-based
Homo sapiens [14] = organism: Homo sapiens; assay: Inhibition of SOCE signalling in human Jurkat-T cells assessed as reduction in alpha-CD3 induced cytoplasmic calcium concentration measured at every 2 sec interval by Fura-2 dye based fluorimetric analysis; assay type: cell-based
B16-F10 [15] = assay: Inhibition of UV-induced melanogenesis in mouse B16F10 cells assessed as reduction in melanin level pretreated at 7.5 ug/ml prior to UVB exposure measured after 48 hrs by spectrophotometric method; assay type: functional; parameters: scale not given: the % may be the effect or the level left; procedure, shortened: as §2
B16-F10 [16] = assay: Cytotoxicity in mouse B16F10 cells at <15 ug/ml measured after 48 hrs by MTT assay; assay type: cell-based; conditions: b16-f10, 48 h

Chain of Calcium release-activated calcium channel protein 1 (Homo sapiens) (Q96D31 whole entry, looked up): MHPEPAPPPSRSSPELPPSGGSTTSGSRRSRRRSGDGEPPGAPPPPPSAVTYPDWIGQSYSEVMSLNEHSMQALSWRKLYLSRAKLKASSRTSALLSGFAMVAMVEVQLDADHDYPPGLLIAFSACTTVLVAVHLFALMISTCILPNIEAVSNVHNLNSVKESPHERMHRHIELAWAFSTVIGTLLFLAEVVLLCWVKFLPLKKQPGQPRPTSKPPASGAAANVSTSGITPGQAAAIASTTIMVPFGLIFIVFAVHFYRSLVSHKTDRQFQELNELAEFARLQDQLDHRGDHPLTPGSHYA
Chain of Transient receptor potential cation channel subfamily V member 1 (Homo sapiens) (Q8NER1 whole entry): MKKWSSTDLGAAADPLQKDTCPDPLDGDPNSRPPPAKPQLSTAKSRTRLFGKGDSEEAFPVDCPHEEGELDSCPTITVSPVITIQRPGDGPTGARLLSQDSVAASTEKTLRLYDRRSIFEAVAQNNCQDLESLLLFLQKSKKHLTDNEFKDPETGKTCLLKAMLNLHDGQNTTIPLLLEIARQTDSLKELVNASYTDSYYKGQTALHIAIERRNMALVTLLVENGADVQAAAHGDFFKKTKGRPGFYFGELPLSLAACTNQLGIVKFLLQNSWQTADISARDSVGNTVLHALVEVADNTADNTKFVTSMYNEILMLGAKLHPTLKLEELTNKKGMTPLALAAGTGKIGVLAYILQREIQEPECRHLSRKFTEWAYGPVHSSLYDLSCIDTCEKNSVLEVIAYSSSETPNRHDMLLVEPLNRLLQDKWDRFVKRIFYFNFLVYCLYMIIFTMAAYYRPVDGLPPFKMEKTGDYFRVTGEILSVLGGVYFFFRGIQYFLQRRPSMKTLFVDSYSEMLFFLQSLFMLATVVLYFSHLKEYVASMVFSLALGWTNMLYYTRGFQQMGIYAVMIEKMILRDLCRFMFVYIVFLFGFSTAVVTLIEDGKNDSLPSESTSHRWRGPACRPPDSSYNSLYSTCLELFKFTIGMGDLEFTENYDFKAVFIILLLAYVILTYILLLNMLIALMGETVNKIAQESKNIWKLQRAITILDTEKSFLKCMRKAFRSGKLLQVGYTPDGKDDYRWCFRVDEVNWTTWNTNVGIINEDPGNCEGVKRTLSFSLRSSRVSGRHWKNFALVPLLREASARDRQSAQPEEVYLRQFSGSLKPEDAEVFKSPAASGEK

C=C1C2CCC(C2)C1(C)C (centres undefined)
Activity [1]: 79% | Activity [2]: 115%

Cc1nnsc1C(=O)Nc1ccc(-n2nc(C(F)(F)F)cc2C(F)(F)F)cc1
Activity (B16-F10 [3]): Non-Toxic

C=C(C)[C@@H]1CCC2=CCC[C@@H](C)[C@]2(C)C1
inhibition [4]: Dose-dependent effect | Activity (Homo sapiens [5]): 53% | Activity (B16-F10 [6]): 82.66% | Activity (Homo sapiens [7]): 75% | inhibition [8]: 69% | Activity (B16-F10 [9]): Dose-dependent effect | Activity [1]: 5% | inhibition [10]: 13% | Activity (Homo sapiens [11]): 85% | inhibition [12]: 45% | inhibition [13]: 94 to 95% | Activity (Homo sapiens [14]): Dose-dependent effect | Activity (B16-F10 [15]): 94.82% | Activity [2]: 31% | Activity (B16-F10 [16]): Non-Toxic

C=C(C)[C@@H]1CCC2=CC(=O)C[C@@H](C)[C@]2(C)C1
Activity [1]: 53% | Activity [2]: 176%

C=C(C)[C@@H]1CC[C@@]2(C)CCC(=O)C(C)=C2C1
Activity [1]: 50% | Activity [2]: 94%

C=C1CC[C@H]2O[C@]2(C)CC[C@@H]2[C@@H]1CC2(C)C
Activity [1]: 44% | Activity [2]: 45%
